Consider 5 compounds from ChEMBL document CHEMBL3351472, “Synthesis and Biological Activity of 25-Hydroxy-2-methylene-vitamin D3 analogues monohydroxylated in the A-ring” (J Med Chem, 2014).

The target in one assay is T1, Vitamin D3 receptor (Rattus norvegicus) (UniProt P13053).
T1 sequence (whole entry): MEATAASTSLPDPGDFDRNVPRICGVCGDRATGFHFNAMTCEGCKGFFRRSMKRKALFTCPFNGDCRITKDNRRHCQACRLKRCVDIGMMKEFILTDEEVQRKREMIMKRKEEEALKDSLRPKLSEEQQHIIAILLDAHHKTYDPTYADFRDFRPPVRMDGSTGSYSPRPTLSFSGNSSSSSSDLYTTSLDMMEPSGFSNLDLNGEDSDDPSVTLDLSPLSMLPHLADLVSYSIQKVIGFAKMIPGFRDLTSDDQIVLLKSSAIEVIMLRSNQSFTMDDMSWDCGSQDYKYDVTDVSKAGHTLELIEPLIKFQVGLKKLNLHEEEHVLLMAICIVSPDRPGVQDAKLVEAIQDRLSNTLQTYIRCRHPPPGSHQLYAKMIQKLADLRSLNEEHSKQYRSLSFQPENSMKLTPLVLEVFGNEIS
Put plainly: Ratio of 1alpha,25-(OH)2D3 Ki to compound Ki for full-length recombinant rat vitamin D receptor after 30 mins by liquid scintillation counting. The method, boiled down:
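Competitive binding to VDR was run against radiolabeled 1α,25-(OH)₂D₃ at 1 nM. […] Duplicate determinations were made on two separate occasions. Each value is the mean of the 1α,25-(OH)₂D₃ Ki divided by the analogue Ki.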
`C=C1CC/C(=C/C=C2\CCC[C@]3(C)[C@@H]([C@H](C)CCCC(C)(C)O)CC[C@@H]23)C(=C)[C@H]1O`: the Ratio Ki amounted to 0.25.

Turning to `C=C1CC/C(=C/C=C2\CCC[C@]3(C)[C@@H]([C@@H](C)CCCC(C)(C)O)CC[C@@H]23)C[C@H]1O`, the Ratio Ki is 0.5.

As to `C=C1[C@H](O)CC(=C/C=C2\CCC[C@]3(C)[C@@H]([C@@H](C)CCCC(C)(C)O)CC[C@@H]23)C[C@H]1O` [DP001], the Ratio Ki turned out to be 1.

On to `C=C1CC(=C)[C@H](O)C/C1=C/C=C1\CCC[C@]2(C)[C@@H]([C@@H](C)CCCC(C)(C)O)CC[C@@H]12`, for which the Ratio Ki came out at 0.33.

Regarding `C=C1CC[C@H](O)C/C1=C/C=C1\CCC[C@]2(C)[C@@H]([C@H](C)CCCC(C)(C)O)CC[C@@H]12` [CALCIFEDIOL ANHYDROUS], the Ratio Ki worked out at 0.01.

The test system of the next assay is HL-60. As to the kind of experiment: Ratio of 1alpha,25-(OH)2D3 ED50 to compound ED50 for induction of human HL60 cell differentiation by nitro blue tetrazolium reduction assay. Format: functional. The gist of the method:
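HL-60 promyelocytes were scored for maturation to monocytes as the percentage of cells reducing nitro blue tetrazolium. ED₅₀, the concentration giving 50% maturation, was taken from dose−response curves. The experiment was run in duplicate twice. Each value is the mean of the 1α,25-(OH)₂D₃ ED₅₀ divided by the analogue ED₅₀.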
Take `C=C1CC/C(=C/C=C2\CCC[C@]3(C)[C@@H]([C@H](C)CCCC(C)(C)O)CC[C@@H]23)C(=C)[C@H]1O`: the “Ratio ED50” value is reported as 2.

Regarding `C=C1CC/C(=C/C=C2\CCC[C@]3(C)[C@@H]([C@@H](C)CCCC(C)(C)O)CC[C@@H]23)C[C@H]1O`, the “Ratio ED50” value turned out to be 2.5.

As for `C=C1[C@H](O)CC(=C/C=C2\CCC[C@]3(C)[C@@H]([C@@H](C)CCCC(C)(C)O)CC[C@@H]23)C[C@H]1O` [DP001], the “Ratio ED50” value is 25.

Turning to `C=C1CC(=C)[C@H](O)C/C1=C/C=C1\CCC[C@]2(C)[C@@H]([C@@H](C)CCCC(C)(C)O)CC[C@@H]12`, the “Ratio ED50” value came to 0.22.

Turning to `C=C1CC[C@H](O)C/C1=C/C=C1\CCC[C@]2(C)[C@@H]([C@H](C)CCCC(C)(C)O)CC[C@@H]12` [CALCIFEDIOL ANHYDROUS], the “Ratio ED50” value turned out to be 0.001.

The next assay has as its target T1, Vitamin D3 receptor (Rattus norvegicus). Put plainly: Ratio of 1alpha,25-(OH)2D3 ED50 to compound ED50 for VDR-mediated 24-hydroxylase gene expression in rat ROS 17/2.8 cells after 16 hrs by luciferase reporter assay. The assay is classed as cell-based. The method, boiled down:
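Rat osteosarcoma cells stably transfected with a 24-hydroxylase gene reporter plasmid were used as a transcription assay. ED₅₀ is the concentration raising luciferase activity by 50%, taken from dose−response curves. Each value is the ratio of the 1α,25-(OH)₂D₃ ED₅₀ to the analogue ED₅₀.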
In general terms: A reporter such as luciferase makes a cellular process visible.
Consider `C=C1CC/C(=C/C=C2\CCC[C@]3(C)[C@@H]([C@H](C)CCCC(C)(C)O)CC[C@@H]23)C(=C)[C@H]1O`, for which the Ratio ED50 is 1.

In the case of `C=C1CC/C(=C/C=C2\CCC[C@]3(C)[C@@H]([C@@H](C)CCCC(C)(C)O)CC[C@@H]23)C[C@H]1O`, the Ratio ED50 amounted to 2.

Turning to `C=C1[C@H](O)CC(=C/C=C2\CCC[C@]3(C)[C@@H]([C@@H](C)CCCC(C)(C)O)CC[C@@H]23)C[C@H]1O` [DP001], the Ratio ED50 stood at 29.

As to `C=C1CC(=C)[C@H](O)C/C1=C/C=C1\CCC[C@]2(C)[C@@H]([C@@H](C)CCCC(C)(C)O)CC[C@@H]12`, the Ratio ED50 worked out at 0.2.

For `C=C1CC[C@H](O)C/C1=C/C=C1\CCC[C@]2(C)[C@@H]([C@H](C)CCCC(C)(C)O)CC[C@@H]12` [CALCIFEDIOL ANHYDROUS], the Ratio ED50 worked out at 0.001.

For another assay, the system named is Rattus norvegicus. As to the kind of experiment: Effect on bone calcium mobilization in weanling Sprague-Dawley rat assessed as serum calcium level at 87 pmol/day, ip administered as 4 consecutive daily doses measured 24 hrs after last dose (reference value: 4.2 to 4.9 mg/dL). The assay is classed as functional.
For the compound `C=C1CC/C(=C/C=C2\CCC[C@]3(C)[C@@H]([C@H](C)CCCC(C)(C)O)CC[C@@H]23)C(=C)[C@H]1O`, the Activity was 4.5 mg/dL.

Turning to `C=C1CC(=C)[C@H](O)C/C1=C/C=C1\CCC[C@]2(C)[C@@H]([C@@H](C)CCCC(C)(C)O)CC[C@@H]12`, the Activity is 4.8 mg/dL.

Another assay has as its system Rattus norvegicus. As to the kind of experiment: Effect on bone calcium mobilization in weanling Sprague-Dawley rat assessed as serum calcium level at 780 pmol/day, ip administered as 4 consecutive daily doses measured 24 hrs after last dose (reference value: 4.2 to 4.9 mg/dL). Format: functional.
Turning to `C=C1CC/C(=C/C=C2\CCC[C@]3(C)[C@@H]([C@H](C)CCCC(C)(C)O)CC[C@@H]23)C(=C)[C@H]1O`, the Activity came to 5.9 mg/dL.

`C=C1CC(=C)[C@H](O)C/C1=C/C=C1\CCC[C@]2(C)[C@@H]([C@@H](C)CCCC(C)(C)O)CC[C@@H]12`: the Activity stood at 7.5 mg/dL.

For a further assay, the system named is Rattus norvegicus. Put plainly: Effect on bone calcium mobilization in weanling Sprague-Dawley rat assessed as serum calcium level at 7020 pmol/day, ip administered as 4 consecutive daily doses measured 24 hrs after last dose (reference value: 4.2 to 4.9 mg/dL). The assay is classed as functional.
On to `C=C1CC/C(=C/C=C2\CCC[C@]3(C)[C@@H]([C@H](C)CCCC(C)(C)O)CC[C@@H]23)C(=C)[C@H]1O`, for which the Activity amounted to 8.8 mg/dL.

The next assay concerns Rattus norvegicus. Put plainly: Effect on bone calcium mobilization in weanling Sprague-Dawley rat assessed as serum calcium level at 35100 pmol/day, ip administered as 4 consecutive daily doses measured 24 hrs after last dose (reference value: 4.2 to 4.9 mg/dL). Format: functional.
Consider `C=C1CC/C(=C/C=C2\CCC[C@]3(C)[C@@H]([C@H](C)CCCC(C)(C)O)CC[C@@H]23)C(=C)[C@H]1O`, for which the Activity was 8.2 mg/dL.

A further assay concerns Rattus norvegicus. As to the kind of experiment: Effect on bone calcium mobilization in weanling Sprague-Dawley rat assessed as serum calcium level at 32 pmol/day, ip administered as 4 consecutive daily doses measured 24 hrs after last dose (reference value: 4.2 to 4.9 mg/dL). Format: functional.
Turning to `C=C1CC(=C)[C@H](O)C/C1=C/C=C1\CCC[C@]2(C)[C@@H]([C@@H](C)CCCC(C)(C)O)CC[C@@H]12`, the Activity stood at 4.3 mg/dL.

The test system of another assay is Rattus norvegicus. As to the kind of experiment: Effect on intestinal calcium transport in weanling Sprague-Dawley rat assessed as increase in ratio of serosal to mucosal calcium level at 780 pmol/day, ip administered as 4 consecutive daily doses measured 24 hrs after last dose. The assay is classed as functional.
`C=C1CC/C(=C/C=C2\CCC[C@]3(C)[C@@H]([C@H](C)CCCC(C)(C)O)CC[C@@H]23)C(=C)[C@H]1O`: the Ratio was found to be 11.8.

With `C=C1CC(=C)[C@H](O)C/C1=C/C=C1\CCC[C@]2(C)[C@@H]([C@@H](C)CCCC(C)(C)O)CC[C@@H]12`, the Ratio was determined as 14.3.

The test system of a further assay is Rattus norvegicus. As to the kind of experiment: Effect on intestinal calcium transport in weanling Sprague-Dawley rat assessed as increase in ratio of serosal to mucosal calcium level at 87 pmol/day, ip administered as 4 consecutive daily doses measured 24 hrs after last dose. Format: functional.
In the case of `C=C1CC/C(=C/C=C2\CCC[C@]3(C)[C@@H]([C@H](C)CCCC(C)(C)O)CC[C@@H]23)C(=C)[C@H]1O`, the Ratio was 8.5.

Consider `C=C1CC(=C)[C@H](O)C/C1=C/C=C1\CCC[C@]2(C)[C@@H]([C@@H](C)CCCC(C)(C)O)CC[C@@H]12`, for which the Ratio was found to be 9.8.

The subject of a further assay is Rattus norvegicus. Put plainly: Effect on intestinal calcium transport in weanling Sprague-Dawley rat assessed as increase in ratio of serosal to mucosal calcium level at 7020 pmol/day, ip administered as 4 consecutive daily doses measured 24 hrs after last dose. The assay is classed as functional.
As to `C=C1CC/C(=C/C=C2\CCC[C@]3(C)[C@@H]([C@H](C)CCCC(C)(C)O)CC[C@@H]23)C(=C)[C@H]1O`, the Ratio is listed as 9.8.

Another assay has as its system Rattus norvegicus. As to the kind of experiment: Effect on intestinal calcium transport in weanling Sprague-Dawley rat assessed as increase in ratio of serosal to mucosal calcium level at 35100 pmol/day, ip administered as 4 consecutive daily doses measured 24 hrs after last dose. Format: functional.
On to `C=C1CC/C(=C/C=C2\CCC[C@]3(C)[C@@H]([C@H](C)CCCC(C)(C)O)CC[C@@H]23)C(=C)[C@H]1O`, for which the Ratio turned out to be 11.3.

In another assay the test system is Rattus norvegicus. As to the kind of experiment: Effect on intestinal calcium transport in weanling Sprague-Dawley rat assessed as increase in ratio of serosal to mucosal calcium level at 32 pmol/day, ip administered as 4 consecutive daily doses measured 24 hrs after last dose. Format: functional.
Regarding `C=C1CC(=C)[C@H](O)C/C1=C/C=C1\CCC[C@]2(C)[C@@H]([C@@H](C)CCCC(C)(C)O)CC[C@@H]12`, the Ratio stood at 9.
